Converted amounts (≈) assume the structure as drawn.
Experiments:
[1] = system: Escherichia coli; experiment: Antimicrobial activity against Escherichia coli 1889647 B-H isolated from patient with pyelonephritis assessed as >3-log reduction in urinary bacterial titer after 24 hrs; type: functional, Urine
How it was run: (§1)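 Urine was collected on day 3 of i.v. therapy (steady state) over 4-h intervals from infusion start (0–4 to 20–24 h), stored at –80°C and sterile filtered. It was serially diluted twofold (1:0 up to 1:131,072) in the patient's own pre-dose drug-free urine. Microdilution used a final inoculum of 1.0 x 10^6 to 9.5 x 10^6 CFU/ml, incubated 18 h at 37°C in air. 10 µl was subcultured onto 5% blood Columbia agar for 24 h at 37°C. The bactericidal endpoint was >99.9% (>3-log) kill, reported as a reciprocal titer.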

[2] = system: Serratia marcescens; experiment: Antimicrobial activity against Serratia marcescens 2297260 B-U isolated from patient with pyelonephritis by Etest; type: functional
[3] = system: Staphylococcus epidermidis; experiment: Antimicrobial activity against Staphylococcus epidermidis 1949822 B-J isolated from patient with pyelonephritis assessed as >3-log reduction in urinary bacterial titer after 12 hrs; type: functional, Urine
[4] = system: Enterococcus faecalis; experiment: Antimicrobial activity against Enterococcus faecalis 2297262-10 B-V isolated from patient with pyelonephritis by Etest; type: functional
[5] = system: Staphylococcus aureus; experiment: Antimicrobial activity against Staphylococcus aureus 1889640 A-Z isolated from patient with pyelonephritis assessed as >3-log reduction in urinary bacterial titer after 12 hrs; type: functional, Urine
[6] = system: Staphylococcus epidermidis; experiment: Antimicrobial activity against Staphylococcus epidermidis 2297262-9 B-V isolated from patient with pyelonephritis assessed as >3-log reduction in urinary bacterial titer after 12 hrs; type: functional, Urine
[7] = system: Enterococcus faecalis; experiment: Antimicrobial activity against Enterococcus faecalis 2215767-10 B-S isolated from patient with pyelonephritis assessed as >3-log reduction in urinary bacterial titer after 20 hrs; type: functional, Urine
How it was run: (§2)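 Urine was collected before dosing and on day 3 of i.v. therapy (steady state), in 4-h intervals from infusion start (0–4 to 20–24 h), stored at −80°C and sterile filtered. It was serially diluted twofold (1:0 to 1:131,072) in the patient's drug-free pre-dose urine. Microdilution used an inoculum of 1.0 x 10^6–9.5 x 10^6 CFU/ml, incubated 18 h at 37°C, then subcultured 24 h on blood agar. The endpoint was >99.9% kill, reported as reciprocal titer.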

[8] = system: Staphylococcus epidermidis; experiment: Antimicrobial activity against Staphylococcus epidermidis 1949822 B-J isolated from patient with pyelonephritis assessed as >3-log reduction in urinary bacterial titer after 16 hrs; type: functional, Urine
[9] = system: Staphylococcus aureus; experiment: Antimicrobial activity against Staphylococcus aureus 2215767-9 B-S isolated from patient with pyelonephritis assessed as >3-log reduction in urinary bacterial titer after 8 hrs; type: functional, Urine
[10] = system: Escherichia coli; experiment: Antimicrobial activity against Escherichia coli 1821386 B-D isolated from patient with pyelonephritis assessed as >3-log reduction in urinary bacterial titer after 8 hrs; type: functional, Urine; how it was run: as §1
[11] = system: Pseudomonas aeruginosa; experiment: Antimicrobial activity against Pseudomonas aeruginosa 2062713 B-Q isolated from patient with pyelonephritis assessed as >3-log reduction in urinary bacterial titer after 20 hrs; type: functional, Urine
[12] = system: Serratia marcescens; experiment: Antimicrobial activity against Serratia marcescens 2297260 B-U isolated from patient with pyelonephritis assessed as >3-log reduction in urinary bacterial titer after 16 hrs; type: functional, Urine
[13] = system: Escherichia coli; experiment: Antimicrobial activity against Escherichia coli 1780064 A-X isolated from patient with pyelonephritis assessed as >3-log reduction in urinary bacterial titer after 24 hrs; type: functional, Urine; how it was run: as §1
[14] = system: Escherichia coli; experiment: Antimicrobial activity against Escherichia coli 1655646 A-Y isolated from patient with pyelonephritis assessed as >3-log reduction in urinary bacterial titer after 24 hrs; type: functional, Urine; how it was run: as §2
[15] = system: Staphylococcus aureus; experiment: Antimicrobial activity against Staphylococcus aureus 2215767-9 B-S isolated from patient with pyelonephritis assessed as >3-log reduction in urinary bacterial titer after 16 hrs; type: functional, Urine
[16] = system: Staphylococcus aureus; experiment: Antimicrobial activity against Staphylococcus aureus 1889640 A-Z isolated from patient with pyelonephritis assessed as >3-log reduction in urinary bacterial titer after 8 hrs; type: functional, Urine
[17] = system: Staphylococcus aureus; experiment: Antimicrobial activity against Staphylococcus aureus 1889640 A-Z isolated from patient with pyelonephritis assessed as >3-log reduction in urinary bacterial titer after 24 hrs; type: functional, Urine
[18] = system: Enterococcus faecalis; experiment: Antimicrobial activity against Enterococcus faecalis 2215767-10 B-S isolated from patient with pyelonephritis assessed as >3-log reduction in urinary bacterial titer after 12 hrs; type: functional, Urine; how it was run: as §2
[19] = system: Enterococcus faecalis; experiment: Antimicrobial activity against Enterococcus faecalis 2215767-10 B-S isolated from patient with pyelonephritis assessed as >3-log reduction in urinary bacterial titer after 16 hrs; type: functional, Urine; how it was run: as §2
[20] = system: Escherichia coli; experiment: Antimicrobial activity against Escherichia coli 2062716 B-R isolated from patient with pyelonephritis assessed as >3-log reduction in urinary bacterial titer after 8 hrs; type: functional, Urine
How it was run: (§3)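 Patient urine was collected on day 3 of i.v. therapy (steady state) over 4-h intervals after infusion start, stored at –80°C, and sterile filtered. It was twofold serially diluted (1:0 to 1:131,072) in the patient's own pre-dose drug-free urine, inoculated to 1.0 x 10^6–9.5 x 10^6 CFU/ml, and incubated for 18 h at 37°C. Subcultures were grown on blood agar for 24 h. The UBT is the reciprocal of the highest dilution giving >99.9% kill.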

[21] = system: Escherichia coli; experiment: Antimicrobial activity against Escherichia coli 1780064 A-X isolated from patient with pyelonephritis assessed as >3-log reduction in urinary bacterial titer after 4 hrs; type: functional, Urine; how it was run: as §1
[22] = system: Staphylococcus epidermidis; experiment: Antimicrobial activity against Staphylococcus epidermidis 2297262-9 B-V isolated from patient with pyelonephritis assessed as >3-log reduction in urinary bacterial titer after 24 hrs; type: functional, Urine
[23] = system: Escherichia coli; experiment: Antimicrobial activity against Escherichia coli 1655646 A-Y isolated from patient with pyelonephritis assessed as >3-log reduction in urinary bacterial titer after 16 hrs; type: functional, Urine; how it was run: as §2
[24] = system: Pseudomonas aeruginosa; experiment: Antimicrobial activity against Pseudomonas aeruginosa 2062713 B-Q isolated from patient with pyelonephritis assessed as >3-log reduction in urinary bacterial titer after 8 hrs; type: functional, Urine
[25] = system: Escherichia coli; experiment: Antimicrobial activity against Escherichia coli 1655646 A-Y isolated from patient with pyelonephritis assessed as >3-log reduction in urinary bacterial titer after 12 hrs; type: functional, Urine; how it was run: as §2
[26] = T>MIC in Pseudomonas aeruginosa infected in thigh of neutropenic mouse at 500 mg/kg, iv administered every 8 hrs; type: functional
[27] = system: Escherichia coli; experiment: Antimicrobial activity against Escherichia coli 1821385 B-C isolated from patient with pyelonephritis assessed as >3-log reduction in urinary bacterial titer after 8 hrs; type: functional, Urine; how it was run: as §1
[28] = system: Enterococcus faecalis; experiment: Antimicrobial activity against Enterococcus faecalis 2215770 B-T isolated from patient with pyelonephritis by Etest; type: functional
[29] = system: Escherichia coli; experiment: Antimicrobial activity against Escherichia coli 2062717 B-P isolated from patient with pyelonephritis assessed as >3-log reduction in urinary bacterial titer after 12 hrs; type: functional, Urine; how it was run: as §3
[30] = system: Escherichia coli; experiment: Antimicrobial activity against Escherichia coli 1949826 B-L isolated from patient with pyelonephritis assessed as >3-log reduction in urinary bacterial titer after 20 hrs; type: functional, Urine; how it was run: as §3
[31] = system: Enterococcus faecalis; experiment: Antimicrobial activity against Enterococcus faecalis 2215770 B-T isolated from patient with pyelonephritis assessed as >3-log reduction in urinary bacterial titer after 12 hrs; type: functional, Urine; how it was run: as §2
[32] = system: Staphylococcus haemolyticus; experiment: Antimicrobial activity against Staphylococcus haemolyticus 1949819 B-M isolated from patient with pyelonephritis assessed as >3-log reduction in urinary bacterial titer after 16 hrs; type: functional, Urine
[33] = system: Escherichia coli; experiment: Antimicrobial activity against Escherichia coli 1821385 B-C isolated from patient with pyelonephritis assessed as >3-log reduction in urinary bacterial titer after 16 hrs; type: functional, Urine; how it was run: as §1
[34] = system: Escherichia coli; experiment: Antimicrobial activity against Escherichia coli 1889646 B-F isolated from patient with pyelonephritis assessed as >3-log reduction in urinary bacterial titer after 20 hrs; type: functional, Urine; how it was run: as §1

Compound: C[C@H]1COc2c(N3CCN(C)CC3)c(F)cc3c(=O)c(C(=O)O)cn1c23.C[C@H]1COc2c(N3CCN(C)CC3)c(F)cc3c(=O)c(C(=O)O)cn1c23.O [LEVOFLOXACIN]
- urinary bactericidal titer [1]: 256 reciprocal titer
- MIC [2]: 0.19 µg/mL
- urinary bactericidal titer [3]: 2 reciprocal titer
- MIC [4]: > 32 µg/mL
- urinary bactericidal titer [5]: 128 reciprocal titer
- urinary bactericidal titer [6]: 4 reciprocal titer
- Time [7]: 0 h
- urinary bactericidal titer [8]: 4 reciprocal titer
- urinary bactericidal titer [9]: 0 reciprocal titer
- urinary bactericidal titer [10]: 8192 reciprocal titer
- urinary bactericidal titer [11]: 4 reciprocal titer
- urinary bactericidal titer [12]: 128 reciprocal titer
- urinary bactericidal titer [13]: 128 reciprocal titer
- urinary bactericidal titer [14]: 256 reciprocal titer
- urinary bactericidal titer [15]: 0 reciprocal titer
- urinary bactericidal titer [16]: 128 reciprocal titer
- urinary bactericidal titer [17]: 64 reciprocal titer
- urinary bactericidal titer [18]: 1 reciprocal titer
- urinary bactericidal titer [19]: 0 reciprocal titer
- urinary bactericidal titer [20]: 512 reciprocal titer
- urinary bactericidal titer [21]: 1024 reciprocal titer
- urinary bactericidal titer [22]: 2 reciprocal titer
- urinary bactericidal titer [23]: 1024 reciprocal titer
- urinary bactericidal titer [24]: 4 reciprocal titer
- urinary bactericidal titer [25]: 2048 reciprocal titer

Compound: C[C@@H](O)[C@H]1C(=O)N2C(C(=O)O)=C(S[C@@H]3CN[C@H](CNS(N)(=O)=O)C3)[C@H](C)[C@H]12 [DORIPENEM]
- fT>MIC [26]: 20%
- urinary bactericidal titer [27]: 256 reciprocal titer
- MIC [28]: 0.25 µg/mL (≈ 0.595 µM)
- urinary bactericidal titer [29]: 1024 reciprocal titer
- urinary bactericidal titer [30]: 65500 reciprocal titer
- urinary bactericidal titer [31]: 1024 reciprocal titer
- urinary bactericidal titer [32]: 128 reciprocal titer
- urinary bactericidal titer [33]: 8192 reciprocal titer
- urinary bactericidal titer [34]: 65500

Reference: ChEMBL document CHEMBL1649151, “Urinary bactericidal activity of Doripenem versus that of levofloxacin in patients with complicated urinary tract infections or pyelonephritis” (Antimicrob Agents Chemother, 2009)
